Laboratory results reported in the M2OR odorant receptor database.

Assays:
Details in all cases: stereoisomer not certain
OR2L13 (Homo sapiens) = target: T1, OR2L13 (Homo sapiens) (UniProt Q8N349)
T1 sequence (whole entry): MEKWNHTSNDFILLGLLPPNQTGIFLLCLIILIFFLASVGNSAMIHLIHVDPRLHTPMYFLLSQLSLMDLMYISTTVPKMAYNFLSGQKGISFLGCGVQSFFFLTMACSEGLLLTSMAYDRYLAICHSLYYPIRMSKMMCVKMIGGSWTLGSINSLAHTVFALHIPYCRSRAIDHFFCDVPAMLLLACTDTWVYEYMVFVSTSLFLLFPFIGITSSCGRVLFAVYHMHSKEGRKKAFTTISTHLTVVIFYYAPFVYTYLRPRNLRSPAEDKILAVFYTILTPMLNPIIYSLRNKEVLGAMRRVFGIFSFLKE
How it was run: (§1)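 Whether a receptor–molecule pair is responsive (active) rests on the original authors' judgment that its measured signal was statistically different from baseline. Pairs without that judgment are non-responsive (inactive). Sources used varied assay methods, commonly transient luciferase assays in mammalian cell lines.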

OR2M3 (Homo sapiens) = target: T2, OR2M3 (Homo sapiens) (UniProt Q8NG83)
T2 sequence (whole entry): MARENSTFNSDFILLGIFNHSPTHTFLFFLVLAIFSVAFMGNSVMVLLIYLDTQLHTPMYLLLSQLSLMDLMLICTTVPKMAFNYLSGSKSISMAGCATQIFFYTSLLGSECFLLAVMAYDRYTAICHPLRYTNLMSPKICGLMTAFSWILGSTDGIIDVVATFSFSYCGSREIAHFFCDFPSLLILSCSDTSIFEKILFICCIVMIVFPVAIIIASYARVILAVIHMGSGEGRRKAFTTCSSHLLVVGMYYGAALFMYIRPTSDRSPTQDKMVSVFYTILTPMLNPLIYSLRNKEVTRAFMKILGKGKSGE
How it was run: as §1

OR2T10 (Homo sapiens) = target: T3, OR2T10 (Homo sapiens) (UniProt Q8NGZ9)
T3 sequence (whole entry): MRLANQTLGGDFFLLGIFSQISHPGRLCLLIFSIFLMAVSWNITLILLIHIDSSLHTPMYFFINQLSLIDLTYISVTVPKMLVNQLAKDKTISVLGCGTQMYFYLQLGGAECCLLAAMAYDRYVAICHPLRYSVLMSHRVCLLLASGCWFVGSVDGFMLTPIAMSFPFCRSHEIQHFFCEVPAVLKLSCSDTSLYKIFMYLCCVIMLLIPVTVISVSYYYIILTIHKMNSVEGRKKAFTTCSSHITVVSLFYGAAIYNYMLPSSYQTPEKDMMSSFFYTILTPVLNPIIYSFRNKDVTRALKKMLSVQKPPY
How it was run: as §1

OR2M7 (Homo sapiens) = target: T4, OR2M7 (Homo sapiens) (UniProt Q8NG81)
T4 sequence (whole entry): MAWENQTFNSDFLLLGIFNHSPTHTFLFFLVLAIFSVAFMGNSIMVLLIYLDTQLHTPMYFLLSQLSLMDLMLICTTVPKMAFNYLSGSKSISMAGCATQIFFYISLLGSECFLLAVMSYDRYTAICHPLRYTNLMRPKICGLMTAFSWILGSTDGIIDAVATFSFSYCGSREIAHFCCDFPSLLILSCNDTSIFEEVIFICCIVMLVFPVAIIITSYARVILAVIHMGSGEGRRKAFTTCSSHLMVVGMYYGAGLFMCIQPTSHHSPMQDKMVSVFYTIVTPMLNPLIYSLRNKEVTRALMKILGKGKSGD
How it was run: as §1

OR2J3 [1] = tested on: OR2J3
How it was run: as §1
Target sequence in this assay (as listed by the source): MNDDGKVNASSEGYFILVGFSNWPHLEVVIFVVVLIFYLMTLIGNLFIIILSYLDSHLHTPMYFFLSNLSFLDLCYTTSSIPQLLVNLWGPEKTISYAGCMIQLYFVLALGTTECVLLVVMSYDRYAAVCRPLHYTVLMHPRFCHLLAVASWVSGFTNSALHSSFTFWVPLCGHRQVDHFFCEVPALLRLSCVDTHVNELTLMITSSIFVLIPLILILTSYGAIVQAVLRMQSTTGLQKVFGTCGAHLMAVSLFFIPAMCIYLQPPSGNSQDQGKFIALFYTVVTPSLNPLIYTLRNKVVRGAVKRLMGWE

OR2J3 [2] = tested on: OR2J3; remark: listed apart in the source
How it was run: as §1
Target sequence in this assay (as listed by the source): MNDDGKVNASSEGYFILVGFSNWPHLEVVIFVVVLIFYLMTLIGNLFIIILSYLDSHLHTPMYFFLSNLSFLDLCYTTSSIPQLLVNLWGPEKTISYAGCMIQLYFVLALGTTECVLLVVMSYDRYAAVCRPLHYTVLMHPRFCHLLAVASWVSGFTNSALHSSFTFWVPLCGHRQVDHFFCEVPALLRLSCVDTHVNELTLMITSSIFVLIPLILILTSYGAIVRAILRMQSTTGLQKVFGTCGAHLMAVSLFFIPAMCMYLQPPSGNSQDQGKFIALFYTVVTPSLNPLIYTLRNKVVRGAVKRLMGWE

OR2J3 [3] = tested on: OR2J3; remark: listed apart in the source
How it was run: as §1
Target sequence in this assay (as listed by the source): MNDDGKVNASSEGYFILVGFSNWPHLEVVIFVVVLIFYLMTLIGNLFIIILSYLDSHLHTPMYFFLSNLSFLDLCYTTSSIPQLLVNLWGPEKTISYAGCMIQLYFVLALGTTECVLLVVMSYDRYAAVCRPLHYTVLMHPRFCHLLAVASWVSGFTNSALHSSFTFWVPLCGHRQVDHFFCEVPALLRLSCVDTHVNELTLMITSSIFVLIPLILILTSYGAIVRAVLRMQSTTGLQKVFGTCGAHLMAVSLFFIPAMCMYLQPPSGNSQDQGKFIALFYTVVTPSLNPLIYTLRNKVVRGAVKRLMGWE

OR2M4 (Homo sapiens) = target: T5, OR2M4 (Homo sapiens) (UniProt Q96R27)
T5 sequence (whole entry): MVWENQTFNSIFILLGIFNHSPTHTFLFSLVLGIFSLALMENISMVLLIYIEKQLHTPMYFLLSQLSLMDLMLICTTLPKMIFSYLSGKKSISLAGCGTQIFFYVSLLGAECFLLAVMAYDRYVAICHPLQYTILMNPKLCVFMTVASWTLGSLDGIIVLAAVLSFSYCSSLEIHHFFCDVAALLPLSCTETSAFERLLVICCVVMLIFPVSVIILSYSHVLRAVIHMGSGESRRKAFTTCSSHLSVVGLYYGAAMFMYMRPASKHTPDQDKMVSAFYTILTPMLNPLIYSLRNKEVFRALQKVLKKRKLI
How it was run: as §1

OR2K2 (Homo sapiens) = OR2K2 (Homo sapiens) (UniProt Q8NGT1)
Chain of OR2K2 (Homo sapiens) (Q8NGT1 whole entry): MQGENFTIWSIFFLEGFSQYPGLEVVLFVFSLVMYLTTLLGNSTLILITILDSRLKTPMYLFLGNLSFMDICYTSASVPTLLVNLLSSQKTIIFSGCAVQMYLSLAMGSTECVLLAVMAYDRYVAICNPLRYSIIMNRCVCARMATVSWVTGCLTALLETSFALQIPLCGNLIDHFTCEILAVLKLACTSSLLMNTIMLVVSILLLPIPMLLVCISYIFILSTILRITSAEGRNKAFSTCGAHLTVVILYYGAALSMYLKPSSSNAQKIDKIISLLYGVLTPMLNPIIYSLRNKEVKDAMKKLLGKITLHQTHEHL
How it was run: as §1

OR2L2 (Homo sapiens) = OR2L2 (Homo sapiens) (UniProt Q8NH16)
Chain of OR2L2 (Homo sapiens) (Q8NH16 whole entry): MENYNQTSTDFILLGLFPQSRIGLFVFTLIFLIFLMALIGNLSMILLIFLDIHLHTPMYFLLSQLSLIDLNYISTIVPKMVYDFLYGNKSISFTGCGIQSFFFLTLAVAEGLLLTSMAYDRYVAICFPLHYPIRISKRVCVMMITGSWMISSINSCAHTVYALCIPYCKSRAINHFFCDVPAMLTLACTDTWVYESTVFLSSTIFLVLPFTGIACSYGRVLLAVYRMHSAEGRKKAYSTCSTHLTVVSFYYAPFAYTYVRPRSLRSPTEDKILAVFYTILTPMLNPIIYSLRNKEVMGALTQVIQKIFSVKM
How it was run: as §1

OR2L3 (Homo sapiens) = OR2L3 (Homo sapiens) (UniProt Q8NG85)
Chain of OR2L3 (Homo sapiens) (Q8NG85 whole entry): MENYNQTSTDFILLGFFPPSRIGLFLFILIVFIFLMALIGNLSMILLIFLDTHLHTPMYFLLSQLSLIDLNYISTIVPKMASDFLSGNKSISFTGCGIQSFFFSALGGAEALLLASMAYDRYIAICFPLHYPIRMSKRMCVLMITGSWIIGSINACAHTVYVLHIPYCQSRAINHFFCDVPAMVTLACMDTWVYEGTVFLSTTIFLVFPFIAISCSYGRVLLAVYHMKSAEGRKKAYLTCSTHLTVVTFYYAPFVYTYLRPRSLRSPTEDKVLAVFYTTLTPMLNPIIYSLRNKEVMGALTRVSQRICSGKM
How it was run: as §1

OR2L5 (Homo sapiens) = OR2L5 (Homo sapiens) (UniProt Q8NG80)
Chain of OR2L5 (Homo sapiens) (Q8NG80 whole entry): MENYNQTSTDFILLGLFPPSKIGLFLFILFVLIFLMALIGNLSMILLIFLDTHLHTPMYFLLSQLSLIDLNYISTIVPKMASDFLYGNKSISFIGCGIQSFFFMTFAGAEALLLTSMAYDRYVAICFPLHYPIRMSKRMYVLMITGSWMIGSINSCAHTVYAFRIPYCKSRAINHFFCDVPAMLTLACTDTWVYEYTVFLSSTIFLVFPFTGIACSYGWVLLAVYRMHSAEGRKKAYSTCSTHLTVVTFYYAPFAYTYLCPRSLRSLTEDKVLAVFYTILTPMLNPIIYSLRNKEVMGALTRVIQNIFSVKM
How it was run: as §1

OR2L8 (Homo sapiens) = OR2L8 (Homo sapiens) (UniProt Q8NGY9)
Chain of OR2L8 (Homo sapiens) (Q8NGY9 whole entry): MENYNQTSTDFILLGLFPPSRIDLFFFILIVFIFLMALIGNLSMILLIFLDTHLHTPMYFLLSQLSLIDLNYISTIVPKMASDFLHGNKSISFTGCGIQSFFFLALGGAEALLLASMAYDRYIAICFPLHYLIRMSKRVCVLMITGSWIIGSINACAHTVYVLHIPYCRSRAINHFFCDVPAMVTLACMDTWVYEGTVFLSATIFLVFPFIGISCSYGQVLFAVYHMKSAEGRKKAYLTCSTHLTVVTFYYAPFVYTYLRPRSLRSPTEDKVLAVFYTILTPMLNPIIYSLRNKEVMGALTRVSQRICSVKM
How it was run: as §1

OR2M2 (Homo sapiens) = OR2M2 (Homo sapiens) (UniProt Q96R28)
Chain of OR2M2 (Homo sapiens) (Q96R28 whole entry): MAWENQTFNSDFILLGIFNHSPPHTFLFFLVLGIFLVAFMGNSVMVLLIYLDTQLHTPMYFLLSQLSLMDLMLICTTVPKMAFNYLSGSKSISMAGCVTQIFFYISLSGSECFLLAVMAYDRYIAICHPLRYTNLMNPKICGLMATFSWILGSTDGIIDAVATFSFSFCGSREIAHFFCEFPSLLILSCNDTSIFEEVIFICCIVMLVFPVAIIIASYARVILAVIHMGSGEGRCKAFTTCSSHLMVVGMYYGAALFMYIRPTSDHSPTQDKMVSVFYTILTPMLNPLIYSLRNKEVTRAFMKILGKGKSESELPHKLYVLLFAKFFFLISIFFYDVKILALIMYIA
How it was run: as §1

OR2M5 (Homo sapiens) = OR2M5 (Homo sapiens) (UniProt A3KFT3)
Chain of OR2M5 (Homo sapiens) (A3KFT3 whole entry): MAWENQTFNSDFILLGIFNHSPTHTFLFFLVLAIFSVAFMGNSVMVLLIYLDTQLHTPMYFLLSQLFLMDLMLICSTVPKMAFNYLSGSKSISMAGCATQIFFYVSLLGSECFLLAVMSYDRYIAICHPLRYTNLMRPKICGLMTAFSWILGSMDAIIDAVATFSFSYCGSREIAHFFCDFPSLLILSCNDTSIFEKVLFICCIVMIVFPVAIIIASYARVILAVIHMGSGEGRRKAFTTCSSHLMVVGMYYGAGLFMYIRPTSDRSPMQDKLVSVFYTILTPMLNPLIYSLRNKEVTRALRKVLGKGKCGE
How it was run: as §1

OR2M5 D11G = tested on: OR2M5 D11G
Chain of OR2M5 D11G (as listed by the source, stated change not applied): as the sequence (A3KFT3 whole entry) above, with D11G counted along it
How it was run: as §1

OR2S2 (Homo sapiens) = OR2S2 (Homo sapiens) (UniProt Q9NQN1)
Chain of OR2S2 (Homo sapiens) (Q9NQN1 whole entry): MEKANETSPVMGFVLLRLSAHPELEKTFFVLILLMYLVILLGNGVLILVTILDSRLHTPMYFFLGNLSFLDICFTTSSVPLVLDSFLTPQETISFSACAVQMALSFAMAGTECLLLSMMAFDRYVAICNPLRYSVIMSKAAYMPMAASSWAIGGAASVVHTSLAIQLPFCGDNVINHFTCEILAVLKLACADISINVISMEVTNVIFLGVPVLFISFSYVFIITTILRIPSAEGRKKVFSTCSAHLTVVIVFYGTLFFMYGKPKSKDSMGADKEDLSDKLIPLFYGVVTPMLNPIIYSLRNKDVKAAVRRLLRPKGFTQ
How it was run: as §1

OR2T1 (Homo sapiens) = OR2T1 (Homo sapiens) (UniProt O43869)
Chain of OR2T1 (Homo sapiens) (O43869 whole entry): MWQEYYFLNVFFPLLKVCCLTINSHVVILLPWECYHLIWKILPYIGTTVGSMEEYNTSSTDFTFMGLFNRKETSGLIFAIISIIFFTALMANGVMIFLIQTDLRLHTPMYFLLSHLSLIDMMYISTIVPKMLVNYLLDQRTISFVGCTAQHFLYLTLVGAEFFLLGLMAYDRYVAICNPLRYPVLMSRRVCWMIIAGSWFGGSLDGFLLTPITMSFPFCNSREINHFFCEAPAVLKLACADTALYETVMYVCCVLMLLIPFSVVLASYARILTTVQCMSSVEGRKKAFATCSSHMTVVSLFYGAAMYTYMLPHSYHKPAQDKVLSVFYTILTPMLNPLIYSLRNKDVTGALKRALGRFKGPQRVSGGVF
How it was run: as §1

OR2T11 (Homo sapiens) = OR2T11 (Homo sapiens) (UniProt Q8NH01)
Chain of OR2T11 (Homo sapiens) (Q8NH01 whole entry): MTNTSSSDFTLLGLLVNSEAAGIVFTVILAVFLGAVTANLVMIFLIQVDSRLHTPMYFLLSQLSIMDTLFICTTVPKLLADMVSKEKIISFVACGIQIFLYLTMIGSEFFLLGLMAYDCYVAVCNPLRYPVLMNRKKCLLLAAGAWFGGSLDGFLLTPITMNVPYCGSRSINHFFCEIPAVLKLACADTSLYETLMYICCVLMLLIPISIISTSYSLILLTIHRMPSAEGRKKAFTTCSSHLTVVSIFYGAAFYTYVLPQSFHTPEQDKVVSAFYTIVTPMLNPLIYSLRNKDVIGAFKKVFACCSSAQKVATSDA
How it was run: as §1

OR2T12 (Homo sapiens) = OR2T12 (Homo sapiens) (UniProt Q8NG77)
Chain of OR2T12 (Homo sapiens) (Q8NG77 whole entry): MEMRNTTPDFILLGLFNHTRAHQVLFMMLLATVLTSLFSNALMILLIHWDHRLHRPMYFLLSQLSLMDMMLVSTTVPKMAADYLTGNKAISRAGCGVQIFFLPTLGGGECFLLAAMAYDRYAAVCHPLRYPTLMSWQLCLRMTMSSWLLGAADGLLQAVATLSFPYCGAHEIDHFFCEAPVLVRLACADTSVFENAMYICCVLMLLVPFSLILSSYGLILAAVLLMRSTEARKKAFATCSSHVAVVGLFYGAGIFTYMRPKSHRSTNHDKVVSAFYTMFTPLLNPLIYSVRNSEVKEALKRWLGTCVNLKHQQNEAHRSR
How it was run: as §1

Measured: odorant receptor agonist call;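 further: active if original authors judged signal statistically different from baseline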

COc1ccc(C=O)cc1
inactive: OR2L13 (Homo sapiens) | OR2M3 (Homo sapiens)

C=CCc1ccc(OC)cc1
inactive: OR2M3 (Homo sapiens) | OR2T10 (Homo sapiens)

CCC1CCC(=O)O1 (centres undefined)
inactive: OR2M7 (Homo sapiens)

Cc1ccccc1O
inactive: OR2M3 (Homo sapiens)

CCOC(=O)Cc1ccccc1
inactive: OR2M3 (Homo sapiens)

C=CCSSCC=C
inactive: OR2M3 (Homo sapiens)

Cc1cccc(C)c1
inactive: OR2L13 (Homo sapiens)

SCc1ccco1
inactive: OR2M3 (Homo sapiens)

O=CC=Cc1ccccc1
active: OR2J3 [1] | OR2J3 [2] | OR2J3 [3] | OR2M4 (Homo sapiens) | OR2T10 (Homo sapiens)

Cc1ccc(O)c(C)c1
inactive: OR2M3 (Homo sapiens)

C=CCOC(=O)Cc1ccccc1
not listed: OR2J3 [1] | OR2J3 [3]
inactive: all other assays above

C=CCc1ccccc1
inactive: OR2M7 (Homo sapiens)

O=C(O)Cc1ccccc1
inactive: OR2M3 (Homo sapiens)

O=Cc1ccccc1
inactive: OR2M4 (Homo sapiens) | OR2T10 (Homo sapiens)

O=c1cc(O)c2ccccc2o1
inactive: OR2M7 (Homo sapiens)

CSSC
inactive: OR2M3 (Homo sapiens)

Cc1c([N+](=O)[O-])c(C)c([N+](=O)[O-])c(C(C)(C)C)c1[N+](=O)[O-]
not listed: OR2J3 [1] | OR2J3 [2] | OR2J3 [3] | OR2M4 (Homo sapiens) | OR2L2 (Homo sapiens) | OR2M5 D11G
inactive: all other assays above
